According to ChEMBL document CHEMBL3244142, “Antifungal properties of 2-bromo-3-fluorosuccinic acid esters and related compounds” (1977):
Values after ≈ are worked out from the molar mass of the structure shown. Where a name gives a salt, the structure may show the parent alone. Active and inactive are the calls of the source. The calls are words filed in the database; no cut-off is given here.

Key:
Mucor mucedo [1] = assay: Antifungal activity against Mucor mucedo ATCC 7941 at <100 ug/ml at pH 7 after 20 h in presence of 10% beef serum
Aspergillus niger [2] = assay: Antifungal activity against Aspergillus niger ATCC 1004 at <100 ug/ml at pH 7 after 5 days in presence of 10% beef serum; type: functional, organism-based
Outline: (§1)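 Agar-dilution MIC in Sabouraud dextrose agar at pH 5.6 or 7.0, with or without 10% beef serum. Plates were incubated at 28 °C for 5 days. MIC is the lowest concentration (µg/mL) giving 100% inhibition. Steps were 1 µg/mL up to 10, 2 µg/mL from 10–20, and 10 µg/mL from 20–100; 100 µg/mL was the top level, and no inhibition there is scored as >100.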

Candida albicans [3] = assay: Antifungal activity against Candida albicans ATCC 10231 at pH 5.6 after 20 h in absence of 10% beef serum; details: ATCC 10231, 20 h
[4] = tested on: Trichophyton mentagrophytes; assay: Antifungal activity against Trichophyton mentagrophytes ATCC 9129 at <100 ug/ml at pH 7 after 5 days in presence of 10% beef serum; type: functional, organism-based
Outline: as §1

Candida albicans [5] = assay: Antifungal activity against Candida albicans ATCC 10231 at pH 7 after 20 h in absence of 10% beef serum; details: ATCC 10231, 20 h
[6] = tested on: Trichophyton mentagrophytes; assay: Antifungal activity against Trichophyton mentagrophytes ATCC 9129 at pH 7 after 5 days in absence of 10% beef serum; type: functional; details: Trichophyton mentagrophytes, ATCC 9129, 120 h; read-out: MIC
Outline: as §1

Mucor mucedo [7] = assay: Antifungal activity against Mucor mucedo ATCC 7941 at pH 7 after 20 h in absence of 10% beef serum; details: ATCC 7941, 20 h
Aspergillus niger [8] = assay: Antifungal activity against Aspergillus niger ATCC 1004 at <100 ug/ml at pH 5.6 after 5 days in absence of 10% beef serum; type: functional, organism-based
Outline: as §1

Aspergillus niger [9] = assay: Antifungal activity against Aspergillus niger ATCC 1004 at <100 ug/ml at pH 7 after 5 days in absence of 10% beef serum; type: functional, organism-based
Outline: as §1

[10] = tested on: Trichophyton mentagrophytes; assay: Antifungal activity against Trichophyton mentagrophytes ATCC 9129 at pH 5.6 after 5 days in absence of 10% beef serum; type: functional; details: Trichophyton mentagrophytes, ATCC 9129, 120 h; read-out: MIC
Outline: as §1

Candida albicans [11] = assay: Antifungal activity against Candida albicans ATCC 10231 at <100 ug/ml at pH 5.6 after 20 h in presence of 10% beef serum
Mucor mucedo [12] = assay: Antifungal activity against Mucor mucedo ATCC 7941 at <100 ug/ml at pH 5.6 after 20 h in presence of 10% beef serum
Mucor mucedo [13] = assay: Antifungal activity against Mucor mucedo ATCC 7941 at pH 5.6 after 20 h in absence of 10% beef serum; details: ATCC 7941, 20 h
[14] = tested on: Trichophyton mentagrophytes; assay: Antifungal activity against Trichophyton mentagrophytes ATCC 9129 at pH 5.6 after 5 days in presence of 10% beef serum; type: functional; details: Trichophyton mentagrophytes, ATCC 9129, 120 h; read-out: MIC
Outline: as §1

Aspergillus niger [15] = assay: Antifungal activity against Aspergillus niger ATCC 1004 at <100 ug/ml at pH 5.6 after 5 days in presence of 10% beef serum; type: functional, organism-based
Outline: as §1

Candida albicans [16] = assay: Antifungal activity against Candida albicans ATCC 10231 at <100 ug/ml at pH 7 after 20 h in presence of 10% beef serum
Mucor mucedo [17] = assay: Antifungal activity against Mucor mucedo ATCC 7941 at <100 ug/ml at pH 7 after 20 h in absence of 10% beef serum
Candida albicans [18] = assay: Antifungal activity against Candida albicans ATCC 10231 at <100 ug/ml at pH 7 after 20 h in absence of 10% beef serum
[19] = tested on: Trichophyton mentagrophytes; assay: Antifungal activity against Trichophyton mentagrophytes ATCC 9129 at pH 7 after 5 days in presence of 10% beef serum; type: functional; details: Trichophyton mentagrophytes, ATCC 9129, 120 h; read-out: MIC
Outline: as §1

Candida albicans [20] = assay: Antifungal activity against Candida albicans ATCC 10231 at <100 ug/ml at pH 5.6 after 20 h in absence of 10% beef serum
Mucor mucedo [21] = assay: Antifungal activity against Mucor mucedo ATCC 7941 at <100 ug/ml at pH 5.6 after 20 h in absence of 10% beef serum
Aspergillus niger [22] = assay: Antifungal activity against Aspergillus niger ATCC 1004 at pH 7 after 5 days in absence of 10% beef serum; type: functional; details: Aspergillus niger, ATCC 1004, 120 h; read-out: MIC
Outline: as §1

Mucor mucedo [23] = assay: Antifungal activity against Mucor mucedo ATCC 7941 at pH 7 after 20 h in presence of 10% beef serum; details: ATCC 7941, 20 h
Aspergillus niger [24] = assay: Antifungal activity against Aspergillus niger ATCC 1004 at pH 5.6 after 5 days in presence of 10% beef serum; type: functional; details: Aspergillus niger, ATCC 1004, 120 h; read-out: MIC
Outline: as §1

Candida albicans [25] = assay: Antifungal activity against Candida albicans ATCC 10231 at pH 5.6 after 20 h in presence of 10% beef serum; details: ATCC 10231, 20 h
Candida albicans [26] = assay: Antifungal activity against Candida albicans ATCC 10231 at pH 7 after 20 h in presence of 10% beef serum; details: ATCC 10231, 20 h
Mucor mucedo [27] = assay: Antifungal activity against Mucor mucedo ATCC 7941 at pH 5.6 after 20 h in presence of 10% beef serum; details: ATCC 7941, 20 h
Aspergillus niger [28] = assay: Antifungal activity against Aspergillus niger ATCC 1004 at pH 5.6 after 5 days in absence of 10% beef serum; type: functional; details: Aspergillus niger, ATCC 1004, 120 h; read-out: MIC
Outline: as §1

SMILES	MIC (Candida albicans [3]) [µg/mL]	MIC (Candida albicans [5]) [µg/mL]	MIC [6] [µg/mL]	MIC (Mucor mucedo [7]) [µg/mL]	MIC [10] [µg/mL]	MIC [14] [µg/mL]	MIC [19] [µg/mL]	MIC (Mucor mucedo [27]) [µg/mL]	inhibition (Mucor mucedo [1])	inhibition (Aspergillus niger [2])	inhibition (Aspergillus niger [8])	inhibition (Aspergillus niger [9])	inhibition (Candida albicans [11])	inhibition (Mucor mucedo [12])	inhibition (Aspergillus niger [15])	inhibition (Candida albicans [16])	inhibition (Mucor mucedo [17])	inhibition (Candida albicans [18])	inhibition (Candida albicans [20])	inhibition (Mucor mucedo [21])	other results
CCOC(=O)/C=C\C(=O)OCC [DIETHYL MALEATE]	–	–	90	–	50	60	100	–	inactive	inactive	inactive	inactive	inactive	inactive	inactive	inactive	inactive	inactive	inactive	inactive	–
COC(=O)/C=C(/F)C(=O)OC	–	–	50 (≈ 308 µM)	40 (≈ 247 µM)	6 (≈ 37 µM)	8	–	20	inactive	inactive	inactive	inactive	inactive	–	inactive	inactive	–	inactive	inactive	–	inhibition [4]: inactive; MIC (Mucor mucedo [13]): 14 µg/mL (≈ 86.4 µM)
COC(=O)C(Br)CF (stereo not drawn)	–	–	100 (≈ 541 µM)	9 (≈ 48.7 µM)	50 (≈ 270 µM)	100	–	18	–	inactive	inactive	inactive	inactive	–	inactive	inactive	–	inactive	inactive	–	inhibition [4]: inactive; MIC (Mucor mucedo [23]): 30 µg/mL
CCCOC(=O)/C=C\C(=O)OCCC	–	–	50 (≈ 250 µM)	–	14 (≈ 69.9 µM)	40	60	–	inactive	inactive	inactive	inactive	inactive	inactive	inactive	inactive	inactive	inactive	inactive	inactive	–
COC(=O)/C=C\C(=O)OC [DIMETHYL MALEATE]	–	–	30	–	40	50	60	–	inactive	inactive	inactive	inactive	inactive	inactive	inactive	inactive	inactive	inactive	inactive	inactive	–
CCCCOC(=O)/C=C\C(=O)OCCCC	–	–	30 (≈ 131 µM)	–	8 (≈ 35 µM)	30	50	–	inactive	inactive	inactive	inactive	inactive	inactive	inactive	inactive	inactive	inactive	inactive	inactive	–

Continued, in another order:

MIC (Candida albicans [3]) [µg/mL]	MIC (Candida albicans [5]) [µg/mL]	MIC [6] [µg/mL]	MIC (Mucor mucedo [7]) [µg/mL]	MIC [10] [µg/mL]	MIC [14] [µg/mL]	MIC [19] [µg/mL]	MIC (Mucor mucedo [27]) [µg/mL]	SMILES	inhibition (Mucor mucedo [1])	inhibition (Aspergillus niger [2])	inhibition (Aspergillus niger [8])	inhibition (Aspergillus niger [9])	inhibition (Candida albicans [11])	inhibition (Mucor mucedo [12])	inhibition (Aspergillus niger [15])	inhibition (Candida albicans [16])	inhibition (Mucor mucedo [17])	inhibition (Candida albicans [18])	inhibition (Candida albicans [20])	inhibition (Mucor mucedo [21])	other results
70 (≈ 350 µM)	70 (≈ 350 µM)	30 (≈ 150 µM)	70 (≈ 350 µM)	6 (≈ 30 µM)	50	–	–	CCCOC(=O)/C=C/C(=O)OCCC	inactive	inactive	inactive	inactive	inactive	inactive	inactive	inactive	–	–	–	–	inhibition [4]: inactive; MIC (Mucor mucedo [13]): 60 µg/mL (≈ 300 µM)
3 (≈ 10 µM)	4 (≈ 13.4 µM)	2 (≈ 6.69 µM)	5 (≈ 16.7 µM)	< 1	12	16	18	CCCOC(=O)[C@H](F)[C@@H](Br)C(=O)OCCC (relative stereo)	–	inactive	–	–	–	–	–	–	–	–	–	–	MIC (Aspergillus niger [22]): 40 µg/mL (≈ 134 µM); MIC (Mucor mucedo [23]): 20 µg/mL; MIC (Aspergillus niger [24]): 40 µg/mL; MIC (Candida albicans [25]): 16 µg/mL; MIC (Candida albicans [26]): 16 µg/mL; MIC (Aspergillus niger [28]): 30 µg/mL (≈ 100 µM)
9 (≈ 27.5 µM)	40 (≈ 122 µM)	4 (≈ 12.2 µM)	20 (≈ 61.1 µM)	3 (≈ 9.17 µM)	20	30	30	CCCCOC(=O)[C@@H](F)[C@@H](Br)C(=O)OCCCC (relative stereo)	–	inactive	inactive	inactive	–	–	inactive	–	–	–	–	–	MIC (Mucor mucedo [23]): 50 µg/mL; MIC (Candida albicans [25]): 20 µg/mL; MIC (Candida albicans [26]): 50 µg/mL
–	–	30 (≈ 131 µM)	–	7 (≈ 30.7 µM)	60	–	–	CCCCOC(=O)/C=C/C(=O)OCCCC	inactive	inactive	inactive	inactive	inactive	inactive	inactive	inactive	inactive	inactive	inactive	inactive	inhibition [4]: inactive
90 (≈ 350 µM)	90 (≈ 350 µM)	16 (≈ 62.2 µM)	40 (≈ 156 µM)	16 (≈ 62.2 µM)	18	40	50	COC(=O)CC(F)C(Br)C(=O)OC (stereo not drawn)	–	inactive	inactive	inactive	–	–	inactive	–	–	–	–	–	MIC (Mucor mucedo [23]): 60 µg/mL; MIC (Candida albicans [25]): 90 µg/mL; MIC (Candida albicans [26]): 90 µg/mL
20 (≈ 61.1 µM)	30 (≈ 91.7 µM)	30 (≈ 91.7 µM)	14 (≈ 42.8 µM)	< 1	30	50	80	CCCCOC(=O)[C@H](F)[C@@H](Br)C(=O)OCCCC (relative stereo)	inactive	inactive	inactive	inactive	–	–	inactive	–	–	–	–	–	MIC (Candida albicans [25]): 80 µg/mL; MIC (Candida albicans [26]): 90 µg/mL
–	–	30 (≈ 117 µM)	–	10 (≈ 39 µM)	50	60	–	CCCCCOC(=O)/C=C\C(=O)OCCCCC	inactive	inactive	inactive	inactive	inactive	inactive	inactive	inactive	inactive	inactive	inactive	inactive	–
